In ChEMBL document CHEMBL1212906, “Apoptotic effects of polyprenylated benzoylphloroglucinol derivatives from the twigs of Garcinia multiflora” (J Nat Prod, 2010):
Calls of active or inactive are those of the source. No cut-off for these calls is given here.

Assays:
[1] = Induction of apoptosis in human HeLaC3 cells assessed as yellow fluorescent protein/cyan fluorescent protein emission ratio at 100 uM after 72 hrs by FRET assay; format: functional, HeLa C3
Summary of the method: (§1)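 Caspase-3 FRET biosensor (CFP–DEVD–YFP) HeLa-C3 cells were grown in MEM with 10% FBS, penicillin and streptomycin at 37 °C in 5% CO2. 7500 cells per well were seeded and given compound after 12–16 h (DMSO stock ≥1000× working concentration). A YFP/CFP ratio ≤3 was scored as apoptosis. Triplicates, three repeats.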

[2] = Cytotoxicity against human HeLa cells after 72 hrs by MTT assay
[3] = Induction of apoptosis in human HeLaC3 cells assessed as yellow fluorescent protein/cyan fluorescent protein emission ratio at 25 uM after 72 hrs by FRET assay; format: functional, HeLa C3; summary of the method: as §1
[4] = Induction of apoptosis in human HeLaC3 cells assessed as yellow fluorescent protein/cyan fluorescent protein emission ratio at 50 uM after 72 hrs by FRET assay; format: functional, HeLa C3; summary of the method: as §1
HeLa C3 [5] = assay: Induction of apoptosis in human HeLaC3 cells assessed as morphological changes at 50 uM after 24 to 72 hrs; format: functional, cell-based
Summary of the method: (§2)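 Compound-treated HeLa-C3 biosensor cells were photographed under a microscope at 24, 48 and 72 h. Paclitaxel 500 nM was the positive control and untreated cells the negative control. Cell shrinkage and detachment from the plate were taken as apoptotic morphology.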

HeLa C3 [6] = assay: Induction of apoptosis in human HeLaC3 cells assessed as morphological changes at 100 uM after 24 to 72 hrs; format: functional, cell-based; summary of the method: as §2
HeLa C3 [7] = assay: Induction of apoptosis in human HeLaC3 cells at 25 uM after 72 hrs; format: functional, cell-based
Summary of the method: as §1, with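 “concentration). Plates were excited at 440 nm, with emission read at 486 (CFP) and 535 (YFP) nm, for up to 72 h.” for “concentration).”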

HeLa C3 [8] = assay: Induction of apoptosis in human HeLaC3 cells assessed as morphological changes at 25 uM after 24 to 72 hrs; format: functional, cell-based; summary of the method: as §2

SMILES	Ratio [1]	IC50 [2] [µM]	Ratio [3]	Ratio [4]	Activity (HeLa C3 [5])	Activity (HeLa C3 [6])	Activity (HeLa C3 [7])	Activity (HeLa C3 [8])
C=C(C)[C@H](CC=C(C)C)C[C@@]12C[C@@H](CC=C(C)C)C(C)(C)[C@@](CC(O)C(C)(C)O)(C(=O)C(C(=O)c3ccc(O)c(O)c3)=C1O)C2=O (stereo partly specified)	>3	23	>3	>3				
C=C(C)[C@H](CC=C(C)C)C[C@@]12C[C@@H](CC=C(C)C)C(C)(C)[C@@](CCC(C)(C)O)(C(=O)C(C(=O)c3ccc(O)c(O)c3)=C1O)C2=O [GARCIMULTIFLORONE D]	<=3	17.5	>3	<=3	Active			
C=C(C)C(O)C[C@H](C[C@@]12C[C@@H](CC=C(C)C)C(C)(C)[C@@](CC=C(C)C)(C(=O)C(C(=O)c3ccc(O)c(O)c3)=C1O)C2=O)C(=C)C (stereo partly specified) [GARCIMULTIFLORONE E]	<=3	14.3	>3	>3		Active		
C=C(C)[C@H](CC=C(C)C)C[C@@]12C[C@@H](CC(O)C(C)(C)O)C(C)(C)[C@@](CC=C(C)C)(C(=O)C(C(=O)c3ccc(O)c(O)c3)=C1O)C2=O (stereo partly specified) [GARCIMULTIFLORONE F]	<=3	14.9	>3	<=3	Active			
C=C(C)[C@H](CC=C(C)C)C[C@@]12C[C@@H](CC=C(C)C)C(C)(C)[C@@](CC=C(C)C)(C(=O)C(C(=O)c3ccc(O)c(O)c3)=C1O)C2=O [GUTTIFERONE F]	<=3		>3	<=3	Active			
CC(C)=CC[C@@H]1C[C@]23C[C@H](CC=C(C)C)C(C)(C)[C@](CC=C(C)C)(C(=O)C(C(=O)c4ccc(O)c(O)c4)=C2OC1(C)C)C3=O [ISOXANTHOCHYMOL]	>3		<=3	>3			Active	Active
O=C1c2c(O)cc(O)cc2O[C@H](c2ccc(O)cc2)[C@H]1c1c(O)cc(O)c2c(=O)cc(-c3ccc(O)c(O)c3)oc12 [MORELLOFLAVONE]	>3		>3	>3				
